Data reported in ChEMBL document CHEMBL5046323, “Discovery of Phospholipase D Inhibitors with Improved Drug-like Properties and Central Nervous System Penetrance” (ACS Med Chem Lett, 2022).
Converted amounts (≈) assume the structure as drawn.

Legend:
Phospholipase D2 = Phospholipase D2 (Homo sapiens, UniProt O14939); experiment: Inhibition of PLD2 (unknown origin) expressed in human HEK cells by immunoprecipitation; format: cell-based
In short: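 PLD1 or PLD2 immunoprecipitated from HEK-293 cell lysates and captured on plate with an antibody (ELISA format); 08:0 phosphatidylcholine substrate; released choline detected by Amplex Red readout.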

[1] = Microsomal stability in human liver microsomes assessed as intrinsic clearance; format: ADME, Microsome; conditions: read-out: CLH
In short: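 Intrinsic clearance (CLint) determined in rat or human liver microsomes.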

MDR1 (P-gp) = experiment: Efflux ratio of apparent permeability from basolateral to apical side over apical to basolateral side in dog MDCK-MDR1 cells; format: ADME, cell-based, Canis lupus familiaris
In short: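 Efflux ratio calculated as Papp(B–A)/Papp(A–B) across MDR1-transfected MDCK monolayers.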

[2] = Kinetic solubility of compound at pH 6.8; format: physicochemical; conditions: buffer, read-out: Kinetic_solubility
In short: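 Kinetic solubility measured at pH 6.8.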

[3] = Clearance in iv dosed rat administered as cassette dose; format: ADME, organism-based; conditions: in vivo
In short: (§1)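 Rat IV clearance from cassette dosing; unbound clearance calculated as CL/fu.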

[4] = Unbound clearance in iv dosed rat administered as cassette dose; format: ADME, organism-based; conditions: in vivo; in short: as §1
BCRP = experiment: Efflux ratio of apparent permeability from basolateral to apical side over apical to basolateral side in dog MDCK-BCRP cells; format: ADME, cell-based, Canis lupus familiaris
Cytochrome P450 1A2 = target: T1, Cytochrome P450 1A2 (Homo sapiens, UniProt P05177); experiment: Inhibition of CYP1A2 (unknown origin); format: ADME
T1 sequence (P05177 whole entry): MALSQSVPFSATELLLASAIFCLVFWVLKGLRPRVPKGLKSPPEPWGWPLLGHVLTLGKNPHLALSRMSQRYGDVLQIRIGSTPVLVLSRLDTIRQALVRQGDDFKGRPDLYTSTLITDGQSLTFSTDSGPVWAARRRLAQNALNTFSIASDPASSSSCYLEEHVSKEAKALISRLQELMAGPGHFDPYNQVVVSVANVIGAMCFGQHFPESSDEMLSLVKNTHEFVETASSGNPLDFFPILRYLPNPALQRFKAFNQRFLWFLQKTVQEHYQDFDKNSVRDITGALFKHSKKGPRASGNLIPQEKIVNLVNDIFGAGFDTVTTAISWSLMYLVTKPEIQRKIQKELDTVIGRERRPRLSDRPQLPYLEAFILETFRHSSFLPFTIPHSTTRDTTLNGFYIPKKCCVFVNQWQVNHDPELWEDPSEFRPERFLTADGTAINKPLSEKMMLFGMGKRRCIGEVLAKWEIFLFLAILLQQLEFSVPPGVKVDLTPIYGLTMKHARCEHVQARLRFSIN

Cytochrome P450 2B6 = target: T2, Cytochrome P450 2B6 (Homo sapiens, UniProt P20813); experiment: Inhibition of CYP2B6 (unknown origin); format: ADME
T2 sequence (P20813 whole entry): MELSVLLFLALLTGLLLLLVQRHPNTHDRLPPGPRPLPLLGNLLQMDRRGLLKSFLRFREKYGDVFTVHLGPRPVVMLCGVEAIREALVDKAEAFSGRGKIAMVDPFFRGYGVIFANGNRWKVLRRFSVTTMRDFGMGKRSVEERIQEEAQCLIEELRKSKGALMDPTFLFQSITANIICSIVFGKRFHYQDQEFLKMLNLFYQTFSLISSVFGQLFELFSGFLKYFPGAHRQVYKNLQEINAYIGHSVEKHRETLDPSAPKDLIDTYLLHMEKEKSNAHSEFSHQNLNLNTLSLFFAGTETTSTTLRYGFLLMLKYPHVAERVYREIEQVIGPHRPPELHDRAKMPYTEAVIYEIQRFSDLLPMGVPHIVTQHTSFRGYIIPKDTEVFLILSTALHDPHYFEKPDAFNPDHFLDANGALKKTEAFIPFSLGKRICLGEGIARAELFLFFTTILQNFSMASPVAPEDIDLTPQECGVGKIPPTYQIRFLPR

Cytochrome P450 2C9 = Cytochrome P450 2C9 (Homo sapiens, UniProt P11712); experiment: Inhibition of CYP2C9 (unknown origin); format: ADME
Cytochrome P450 3A4 = Cytochrome P450 3A4 (Homo sapiens, UniProt P08684); experiment: Inhibition of CYP3A4 (unknown origin); format: ADME
[5] = Plasma protein binding in rat; format: ADME, cell-free
[6] = Plasma protein binding in rat assessed as unbound fraction; format: ADME, cell-free
[7] = Unbound brain-to-plasma concentration ratio in rat; format: ADME; conditions: read-out: K(p,uu,brain)
In short: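 Kpu,u is the ratio of free compound concentration in brain over free concentration in plasma at steady state, determined by rat infusion.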

[8] = AUClast in sc dosed C57BL/6 mouse by LC-MS/MS analysis; format: ADME, organism-based; set-up: route subcutaneous, time 0 - last; conditions: in vivo
[9] = Cmax in sc dosed C57BL/6 mouse by LC-MS/MS analysis; format: ADME, organism-based; set-up: route subcutaneous; conditions: in vivo
[10] = Drug concentration in sc dosed C57BL/6 mouse liver measured after 15 mins by LC-FTICR-MS analysis; format: ADME, organism-based; conditions: read-out: Ct
In short: (§2)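 Mice dosed subcutaneously at 10 mg/kg 15, 30 or 60 min before injection of 1-butanol-d10; tissues (liver, brain) collected 15 min after butanol injection for compound levels.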

[11] = Drug concentration in sc dosed C57BL/6 mouse liver measured after 30 mins by LC-FTICR-MS analysis; format: ADME, organism-based; conditions: read-out: Ct; in short: as §2
[12] = Drug concentration in sc dosed C57BL/6 mouse brain measured after 30 mins by LC-FTICR-MS analysis; format: ADME, organism-based; conditions: read-out: Ct; in short: as §2
[13] = Drug concentration in sc dosed C57BL/6 mouse brain measured after 60 mins by LC-FTICR-MS analysis; format: ADME, organism-based; conditions: read-out: Ct; in short: as §2
[14] = Oral bioavailability in rat; format: ADME, organism-based; conditions: in vivo
In short: (§3)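 Rat oral PK, average of two experiments with n = 3 rats each; formulation HPMC/Tween.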

[15] = Tmax in po dosed rat; format: ADME, organism-based; conditions: in vivo; in short: as §3
[16] = target: Phospholipase D1 (Homo sapiens) (UniProt Q13393); experiment: Inhibition of PLD1 in human Calu-1 cells assessed as reduction in d9-phosphobutanol formation by mass spectrometry-based transphosphatidylation assay

Chain of Phospholipase D2 (O14939 whole entry): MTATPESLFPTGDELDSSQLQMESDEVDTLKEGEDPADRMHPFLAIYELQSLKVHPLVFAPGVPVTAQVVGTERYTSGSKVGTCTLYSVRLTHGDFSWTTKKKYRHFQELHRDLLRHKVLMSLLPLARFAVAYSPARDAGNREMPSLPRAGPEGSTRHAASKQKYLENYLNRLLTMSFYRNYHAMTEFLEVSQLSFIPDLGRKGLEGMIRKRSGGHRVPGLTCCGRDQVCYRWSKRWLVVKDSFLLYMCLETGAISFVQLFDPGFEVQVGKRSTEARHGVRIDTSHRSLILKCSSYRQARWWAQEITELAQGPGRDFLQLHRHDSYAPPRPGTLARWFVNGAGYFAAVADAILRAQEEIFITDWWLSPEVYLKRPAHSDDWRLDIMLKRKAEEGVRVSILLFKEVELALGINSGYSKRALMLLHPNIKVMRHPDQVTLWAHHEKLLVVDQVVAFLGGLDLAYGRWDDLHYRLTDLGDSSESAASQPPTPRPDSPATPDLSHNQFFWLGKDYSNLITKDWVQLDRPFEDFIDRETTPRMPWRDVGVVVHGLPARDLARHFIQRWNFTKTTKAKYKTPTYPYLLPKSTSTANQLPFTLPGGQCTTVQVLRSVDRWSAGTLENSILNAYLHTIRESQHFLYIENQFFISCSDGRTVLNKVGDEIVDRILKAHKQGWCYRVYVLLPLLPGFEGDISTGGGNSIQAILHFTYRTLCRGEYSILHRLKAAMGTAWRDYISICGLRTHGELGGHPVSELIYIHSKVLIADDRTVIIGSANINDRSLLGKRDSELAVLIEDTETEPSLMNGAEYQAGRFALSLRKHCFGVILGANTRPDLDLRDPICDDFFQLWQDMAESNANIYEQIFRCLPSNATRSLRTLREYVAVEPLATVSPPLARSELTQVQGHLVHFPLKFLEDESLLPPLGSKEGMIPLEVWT
Chain of Cytochrome P450 3A4 (P08684 whole entry): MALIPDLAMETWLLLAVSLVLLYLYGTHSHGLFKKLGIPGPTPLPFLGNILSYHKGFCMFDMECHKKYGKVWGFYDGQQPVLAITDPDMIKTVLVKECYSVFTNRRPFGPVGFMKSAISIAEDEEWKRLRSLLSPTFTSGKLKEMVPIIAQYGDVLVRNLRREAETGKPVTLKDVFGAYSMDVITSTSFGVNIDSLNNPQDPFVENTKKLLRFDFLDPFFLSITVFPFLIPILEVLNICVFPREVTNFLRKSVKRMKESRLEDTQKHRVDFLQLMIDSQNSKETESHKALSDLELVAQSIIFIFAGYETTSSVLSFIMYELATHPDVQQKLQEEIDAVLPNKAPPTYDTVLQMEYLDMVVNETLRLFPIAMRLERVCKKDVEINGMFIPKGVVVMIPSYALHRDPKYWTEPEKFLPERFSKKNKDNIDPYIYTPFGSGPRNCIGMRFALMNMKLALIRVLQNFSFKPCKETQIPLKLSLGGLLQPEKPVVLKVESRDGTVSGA
Chain of Cytochrome P450 2C9 (P11712 whole entry): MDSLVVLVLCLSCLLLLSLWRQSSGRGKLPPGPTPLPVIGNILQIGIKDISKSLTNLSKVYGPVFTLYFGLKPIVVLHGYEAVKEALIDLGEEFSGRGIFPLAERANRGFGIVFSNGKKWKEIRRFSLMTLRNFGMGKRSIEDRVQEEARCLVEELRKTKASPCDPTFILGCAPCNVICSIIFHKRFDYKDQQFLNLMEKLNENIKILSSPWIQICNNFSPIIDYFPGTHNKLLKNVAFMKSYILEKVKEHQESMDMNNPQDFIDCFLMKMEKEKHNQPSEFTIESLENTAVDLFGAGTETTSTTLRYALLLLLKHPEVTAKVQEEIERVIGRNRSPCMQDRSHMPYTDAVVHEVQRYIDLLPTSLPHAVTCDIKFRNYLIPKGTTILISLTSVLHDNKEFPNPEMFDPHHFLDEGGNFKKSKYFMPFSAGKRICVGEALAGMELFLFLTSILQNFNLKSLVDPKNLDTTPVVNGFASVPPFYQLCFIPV

In the case of `C[C@@H]1CN(C(=O)[C@H](C)N2CCC(n3c(=O)[nH]c4ccccc43)CC2)C[C@@H](C)N1`, the IC50 (Phospholipase D2) is reported as 0.23 µM, the CLint scaled [1] is reported as 6 mL/min/kg and the efflux ratio (MDR1 (P-gp)) is reported as 9.2. It also gave a solubility kinetic [2] of 72.6 µg/mL (≈ 188 µM), a clearance [3] of 28 mL/min/kg and a CL free [4] of 84 mL/min/kg. For the same compound, the efflux ratio (BCRP) was 1.2, the IC50 (Cytochrome P450 1A2) was greater than 10 µM and the IC50 (Cytochrome P450 2B6) was greater than 10 µM. The IC50 (Cytochrome P450 2C9) was greater than 10 µM, the IC50 (Cytochrome P450 3A4) was greater than 10 µM and the PPB [5] was 36.3%. It also gave a Fu [6] of 10.8%, a Kp uu [7] of 0.8 and an AUC(0-t) [8] of 7990 ng·h/mL. The Cmax [9] was 2960 ng/mL, the concentration at 0.25 h [10] was 4550 ng/g and the concentration at 0.5 h [11] was 7160 ng/g. The concentration at 0.5 h [12] was 109 ng/g, the concentration at 1 h [13] was 117 ng/g and the bioavailability [14] was 21%. The Tmax [15] was 3 h and the IC50 [16] was 0.006 µM.
